Activity calls are given as the source filed them. The rule behind the calls is not given here.
Tests used:
Mus musculus [1] = assay: Toxicity in BALB/cByJ mouse assessed as biochemical parameters at 50 mg/kg, ip daily for 3 weeks measured 2 hrs after final injection; format: organism-based; parameters: dose 50 mg/kg, route intraperitoneal; conditions: in vivo
Mus musculus [2] = assay: Toxicity in BALB/cByJ mouse assessed as outward signs of distress at 50 mg/kg, ip daily for 3 weeks measured 2 hrs after final injection; format: organism-based; parameters: dose 50 mg/kg, route intraperitoneal; conditions: in vivo
Mus musculus [3] = assay: Toxicity in BALB/cByJ mouse assessed as outward signs of pain at 50 mg/kg, ip daily for 3 weeks measured 2 hrs after final injection; format: organism-based; parameters: dose 50 mg/kg, route intraperitoneal; conditions: in vivo
[4] = biological target: T1, Serine/threonine-protein phosphatase PGAM5, mitochondrial (Mus musculus) (UniProt Q8BX10); assay: Inhibition of glutamate-induced increase in lower band of PGAM5 in mouse HT22 cells at 125 nM after 16 hrs by Western blotting analysis; format: cell-based; conditions: HT-22
T1 sequence (whole entry): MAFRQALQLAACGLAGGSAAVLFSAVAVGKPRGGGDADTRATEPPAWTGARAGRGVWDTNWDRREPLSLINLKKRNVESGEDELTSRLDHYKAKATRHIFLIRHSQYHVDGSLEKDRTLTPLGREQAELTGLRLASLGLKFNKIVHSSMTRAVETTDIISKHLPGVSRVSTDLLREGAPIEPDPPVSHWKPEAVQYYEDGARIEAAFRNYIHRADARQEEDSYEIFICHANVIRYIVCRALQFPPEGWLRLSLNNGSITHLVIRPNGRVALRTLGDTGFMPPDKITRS
How it was run: (§1)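 HT22 cells were treated with 10 mM glutamate plus compound for 16 h, harvested, and lysed in low-salt buffer (50 mM Tris-HCl pH 7.4, 150 mM NaCl, 10% glycerol, Triton X-100, protease/phosphatase inhibitors) for 30 min with a brief sonication. Lysates were run on 4–12% gels and immunoblotted for phospho-Drp1 Ser637, total Drp1, PGAM5, actin and α-tubulin, then analyzed by densitometry.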

[5] = biological target: Dynamin-1-like protein (Mus musculus) (UniProt Q8K1M6); assay: Inhibition of glutamate-induced decrease in DRP1 phosphorylation at serine 637 in mouse HT22 cells at 125 nM after 16 hrs by Western blotting analysis; format: cell-based; conditions: HT-22; how it was run: as §1
Chain of Dynamin-1-like protein (Mus musculus) (Q8K1M6 whole entry): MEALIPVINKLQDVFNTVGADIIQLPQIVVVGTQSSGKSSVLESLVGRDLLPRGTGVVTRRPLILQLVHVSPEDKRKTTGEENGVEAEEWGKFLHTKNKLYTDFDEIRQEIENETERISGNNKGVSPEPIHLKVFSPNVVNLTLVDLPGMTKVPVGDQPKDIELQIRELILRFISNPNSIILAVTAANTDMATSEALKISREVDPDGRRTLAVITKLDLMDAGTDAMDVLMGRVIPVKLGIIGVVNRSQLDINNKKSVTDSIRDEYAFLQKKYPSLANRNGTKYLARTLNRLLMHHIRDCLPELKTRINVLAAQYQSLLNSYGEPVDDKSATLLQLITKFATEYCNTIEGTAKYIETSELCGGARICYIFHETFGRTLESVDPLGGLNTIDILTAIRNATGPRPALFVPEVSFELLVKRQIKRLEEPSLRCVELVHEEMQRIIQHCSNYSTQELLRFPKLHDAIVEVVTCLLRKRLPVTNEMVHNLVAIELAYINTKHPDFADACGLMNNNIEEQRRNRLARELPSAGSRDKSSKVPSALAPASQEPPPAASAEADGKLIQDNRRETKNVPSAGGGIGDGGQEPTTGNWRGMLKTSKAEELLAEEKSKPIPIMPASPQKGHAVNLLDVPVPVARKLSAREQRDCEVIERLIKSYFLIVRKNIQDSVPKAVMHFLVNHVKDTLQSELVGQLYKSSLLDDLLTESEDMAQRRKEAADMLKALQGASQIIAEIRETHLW

HT-22 [6] = assay: Neuroprotective activity in mouse HT22 cells assessed as prevention from tBuOOH-induced oxidative cell death after 3 hrs by MTS assay; format: functional, cell-based
How it was run: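 HT22 cells were seeded at 5.0 × 10^3 per well and cultured overnight, then exposed to 50 μM t-BuOOH (final) plus compound for 3 h. Medium was removed, cells were washed with HBSS and returned to normal medium. MTS was added 24 h after initial treatment, absorbance was read at 490 nm after 2 h, and viability was expressed as percent of untreated cells.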

HT-22 [7] = assay: Antioxidant activity in mouse HT22 cells assessed as upregulation of NQO1 protein expression 8 hrs by Western blotting analysis; format: functional, cell-based
HT-22 [8] = assay: Antioxidant activity in mouse HT22 cells assessed as upregulation of HO1 protein expression 8 hrs by Western blotting analysis; format: functional, cell-based
HT-22 [9] = assay: Neuroprotective activity in mouse HT22 cells assessed as reduction of glutamate-induced mitochondrial fragmentation at 250 nM after 8 hrs by Mitotracker DR staining-based fluorescence microscopic analysis; format: functional, cell-based
How it was run: (§2)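 HT22 cells were given 10 mM glutamate plus compound for 8 h, then co-stained with MitoSOX Red (5 μM final) and Mitotracker Deep Red (10 nM final) for 20 min. Cells were washed twice with HBSS and imaged live by fluorescence microscopy in HBSS.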

HT-22 [10] = assay: Neuroprotective activity in mouse HT22 cells assessed as reduction of glutamate-induced mitochondrial superoxide generation at 250 nM after 8 hrs by MitoSOX RED staining-based fluorescence microscopic analysis; format: functional, cell-based; how it was run: as §2
HT-22 [11] = assay: Antioxidant activity in mouse HT22 cells assessed as upregulation of NQO1 gene expression at 250 nM after 16 hrs by qRT-PCR analysis in the absence of glutamate; format: functional, cell-based
How it was run: (§3)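 HT22 cells were seeded at 3.0 × 10^5 per well and cultured overnight, then treated with or without 10 mM glutamate plus compound (DMSO stock) for 16 h. Cells were trypsinized and washed in cold Ca/Mg-free HBSS. HO-1 and NQO-1 mRNA were measured by qRT-PCR with β2-microglobulin as reference gene, and fold change was calculated by the Livak method.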

HT-22 [12] = assay: Antioxidant activity in mouse HT22 cells assessed as upregulation of HO1 gene expression at 250 nM after 16 hrs by qRT-PCR analysis in the absence of glutamate; format: functional, cell-based; how it was run: as §3
HT-22 [13] = assay: Antioxidant activity in mouse HT22 cells assessed as reduction in glutamate-induced upregulation of HO1 gene expression at 250 nM after 16 hrs by qRT-PCR analysis relative to untreated control; format: functional, cell-based; how it was run: as §3
HT-22 [14] = assay: Antioxidant activity in mouse HT22 cells assessed as reduction in glutamate-induced upregulation of NQO1 gene expression at 250 nM after 16 hrs by qRT-PCR analysis relative to glutamate-treated control; format: functional, cell-based; how it was run: as §3
[15] = test system: Radical scavenging activity; assay: Antioxidant activity assessed as DPPH free radical scavenging activity at 20 uM; format: functional
How it was run: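 Test agents at 20 μM final, added to 100 μM DPPH in methanol; absorbance at 517 nm monitored immediately for 10 min. Trolox and ascorbic acid served as positive controls, and the rate of absorbance loss was taken as antioxidant potency.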

HT-22 [16] = assay: Antioxidant activity in mouse HT22 cells assessed as prevention of glutamate-induced intracellular accumulation of free radicals at 250 nM after 8 hrs by spectrofluorometric analysis; format: functional, cell-based
How it was run: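 HT22 cells were seeded at 5.0 × 10^3 per well and cultured overnight, then given 10 mM glutamate plus compound for 8 h. Rho123 was added at 5 μM final for 20 min, cells were washed twice with HBSS, and oxidized Rho123 fluorescence was read at 500 nm excitation and 536 nm emission.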

HT-22 [17] = assay: Ratio of VK2 IC50 to 2-((4-Chlorobenzyl)amino)naphthalene-1,4-dione IC50 for prevention from glutamate-induced oxidative cell death in mouse HT22 cells; format: functional
[18] = Neurotoxicity in mouse HT22 cells assessed as cell viability after 24 hrs by MTS assay; format: toxicity, cell-based, HT-22; conditions: read-out: TC50
How it was run: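 HT22 cells were seeded at 5.0 × 10^3 per well, cultured overnight, and treated with a range of compound concentrations without glutamate for 24 h. MTS was added for 2 h and absorbance read at 490 nm. Viability was expressed as percent of untreated cells, and TC50 was fit from titration curves (7- or 12-point, n = 3–4).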

[19] = Therapeutic index, ratio of cytotoxic TC50 for mouse HT22 cells to neuroprotective PD50 for mouse HT22 cells; format: cell-based, HT-22; conditions: read-out: TI
HT-22 [20] = assay: Neuroprotective activity in mouse HT22 cells assessed as prevention from glutamate-induced oxidative cell death by MTS assay; format: functional
How it was run: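 HT22 cells grown in high-glucose DMEM with 10% FBS and antibiotic-antimycotic at 37°C, 5% CO2. Seeded at 5.0 × 10^3 cells/well overnight, then given 10 mM glutamate (final) plus compound from DMSO stock. MTS added 24 h after treatment, 2 h at 37°C, A490 read. Viability taken as % of untreated cells. PC50 from 12-point titrations; experiments repeated at least four times.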

HT-22 [21] = assay: Antioxidant activity in mouse HT22 cells assessed as reduction in glutamate-induced upregulation of HO1 gene expression at 250 nM after 16 hrs by qRT-PCR analysis relative to glutamate-treated control; format: functional, cell-based; how it was run: as §3
Mus musculus [22] = assay: Toxicity in BALB/cByJ mouse assessed as weight loss at 50 mg/kg, ip daily for 3 weeks measured 2 hrs after final injection; format: organism-based; parameters: dose 50 mg/kg, route intraperitoneal; conditions: in vivo

Compound: O=C1C=C(NCc2cccc(Cl)c2)C(=O)c2ccccc21
- Activity (Mus musculus [1]): Non-toxic
- Activity (Mus musculus [2]): Non-toxic
- Activity (Mus musculus [3]): Non-toxic
- inhibition [4]: Active
- inhibition [5]: Active
- Activity (HT-22 [6]): Active
- Activity (HT-22 [7]): inactive
- Activity (HT-22 [8]): inactive
- Activity (HT-22 [9]): Active
- Activity (HT-22 [10]): Active
- Activity (HT-22 [11]): inactive
- Activity (HT-22 [12]): inactive
- Activity (HT-22 [13]): inactive
- Activity (HT-22 [14]): inactive
- Activity [15]: inactive
- Activity (HT-22 [16]): Active
- Ratio IC50 (HT-22 [17]): >10
- CC50 at 24 h [18]: > 100 µM
- selectivity ratio [19]: > 3230
- PD50 (HT-22 [20]): 31 nM
- Activity (HT-22 [21]): Active
- Activity (Mus musculus [22]): Non-toxic
